WT yeast gro inh – growth inhibition of WT strain, primary screen, mitochondrial fusion inhibitor project, WT and mutant strains, chemical genetic. mitochondrial fusion phenotypic screen. inhibition, % at 10 µM. 2.1% of 190,000 active; in the data active means inhibition above about 58%; tested in S. cerevisiae
MT stabilize HCS – microtubule stabilizers in HeLa cells, primary screen, imaging, high-content imaging; % tubulin-high responders, % at 10 µM; AID 2205, 2009; 0.83% of 200,000 active; HeLa tubulin immunostaining HCS, 24 h; share of cells brighter than vehicle mean+2SD;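 active means plate Z-score above 3 for both tubulin-high and condensed-nucleus cell shares, with cell loss under 80%, at 10 µM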;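 further: anti alpha tubulin signal scored within the nucleus-defined area of each cell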
b-catenin transl – modulators of beta-catenin nuclear translocation, primary screen, imaging, HeLa cells, immunofluorescence, high-content | nuclear translocation activity, % at 5 µM | 0.3% of 190,000 active | AID 1665, 2009;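 active means nuclear translocation activity above 50% at 5 µM, with a well cell count of 50 or more; inconclusive means wells under 50 cells across six images, flagged as toxic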;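 further: per-cell ratio of nuclear to cytoplasmic median beta-catenin stain intensity; plate controls were DMSO negative control for no effect and GSK-3 inhibitor IX positive control for full effect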
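Test system: human HeLa cells, native beta-catenin. Compound dosing: 5 µM primary single dose, 0.1% DMSO, 0.02–20 µM confirmation series. Incubation: compound exposure 24 h at 37°C. Detection: beta-catenin immunostaining with DAPI counterstain, 20x imaging, 6 fields/well. Read-out basis: Nuclear/cytoplasmic beta-catenin signal ratio, % activation.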
Cl transport mod – KCC2 cotransporter modulators, thallium flux, primary screen, cell-based, HEK293 KCC2, FluoZin-2 fluorescence, MLSMR; B-score of Tl+ flux slope (higher = more flux/activation; lower = inhibition) at 10 µM; 2.2% of 190,000 active; KCC2 cells, thallium flux FluoZin-2 fluorescence; Solute carrier family 12 member 5 (Homo sapiens), Q9H2X9;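 active means thallium flux slope and its plate-corrected score both differing from the plate sample mean at a set confidence after two filtering rounds, in either direction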;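 further: slope of fluorescence scaled to starting intensity during 10 to 20 s after thallium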
Target sequence (Q9H2X9 whole entry, looked up): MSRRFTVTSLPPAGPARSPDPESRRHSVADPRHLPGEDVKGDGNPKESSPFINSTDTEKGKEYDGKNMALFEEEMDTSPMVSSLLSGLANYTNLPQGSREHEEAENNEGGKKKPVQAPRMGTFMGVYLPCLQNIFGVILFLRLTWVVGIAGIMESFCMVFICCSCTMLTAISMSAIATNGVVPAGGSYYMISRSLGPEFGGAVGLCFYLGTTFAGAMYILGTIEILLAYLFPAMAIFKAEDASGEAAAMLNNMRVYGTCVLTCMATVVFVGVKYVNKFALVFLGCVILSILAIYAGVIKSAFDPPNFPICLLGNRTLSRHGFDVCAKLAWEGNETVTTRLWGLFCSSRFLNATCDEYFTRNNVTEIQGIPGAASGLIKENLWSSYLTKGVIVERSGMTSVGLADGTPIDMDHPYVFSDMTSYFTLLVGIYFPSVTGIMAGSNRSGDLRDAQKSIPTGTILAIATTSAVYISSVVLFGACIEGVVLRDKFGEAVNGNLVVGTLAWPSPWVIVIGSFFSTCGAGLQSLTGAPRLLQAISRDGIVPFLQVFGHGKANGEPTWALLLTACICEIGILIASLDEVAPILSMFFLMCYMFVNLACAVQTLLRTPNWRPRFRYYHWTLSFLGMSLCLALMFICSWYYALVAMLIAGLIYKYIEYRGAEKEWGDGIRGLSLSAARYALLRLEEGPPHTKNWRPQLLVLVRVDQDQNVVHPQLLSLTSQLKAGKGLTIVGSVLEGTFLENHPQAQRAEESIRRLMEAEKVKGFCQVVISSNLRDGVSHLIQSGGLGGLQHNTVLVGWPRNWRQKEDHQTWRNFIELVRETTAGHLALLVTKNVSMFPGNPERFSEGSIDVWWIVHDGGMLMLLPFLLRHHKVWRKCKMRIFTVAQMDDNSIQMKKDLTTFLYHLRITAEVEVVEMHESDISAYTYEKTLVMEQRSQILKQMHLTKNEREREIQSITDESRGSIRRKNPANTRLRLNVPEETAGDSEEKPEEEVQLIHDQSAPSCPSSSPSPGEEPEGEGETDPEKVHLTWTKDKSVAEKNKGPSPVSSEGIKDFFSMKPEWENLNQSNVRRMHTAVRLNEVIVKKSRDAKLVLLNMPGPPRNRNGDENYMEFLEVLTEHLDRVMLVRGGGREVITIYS
Pf gametocyte – late stage P. falciparum gametocyte viability inhibitors, primary screen, ATP luminescence, HTS; 0.065% of 150,000 active; inhibition, % at 10.9 µM; P. falciparum stage V gametocytes, 24 h;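 active means inhibition above the mean plus 3 SD of compounds within the control limits, set per campaign, cut at about 38% in these data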;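 further: 0% = DMSO wells and 100% = medium only without gametocytes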
KCC2 secondary – KCC2 modulators in sodium-free buffer, confirmation, cell-based, HEK293 KCC2, thallium flux, secondary assay. shares compounds with Cl transport mod. normalised thallium flux (F/F0 slope) at 10 µM. AID 1713, 2009. 15% of 3,700 active. FluoZin2 fluorescence; hits give high values;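 active means thallium flux slope above the same plate's solvent-only control mean plus 3 SD; inconclusive means the two replicate wells disagree; inactive means no significant difference from solvent-only control wells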
KCC2 bumet counter – thallium flux persisting under bumetanide in KCC2 cells, confirmation, counter-screen for KCC2 modulator project, cell-based, HEK293 KCC2, FluoZin2, secondary assay 3 | shares compounds with Cl transport mod | HEK293-KCC2 + bumetanide/ouabain; hits give high values | normalized thallium flux at 10 µM | 49% of 3,700 active | AID 1714, 2009;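 active means thallium entry rate above the same plate's blocked-transporter control wells by more than 3 SD; inconclusive means the two repeat wells disagree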;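 further: raw slope of fluorescence over initial fluorescence between 10 and 20 s after thallium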
KCC2 secondary2 – KCC2 modulators without ouabain present, confirmation, cell-based, HEK293 KCC2, thallium flux, FluoZin2, secondary assay 2. normalized thallium flux at 10 µM. 23% of 3,700 active. shares compounds with Cl transport mod. thallium flux FluoZin2 fluorescence; actives lie on both sides; F/F0 rise rate, 10–20 s post-thallium;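 active means thallium flux slope more than 3 SD above or below the plate's solvent-only control mean, mostly below; inconclusive means the two repeat wells disagreed; inactive means no significant shift from solvent-only controls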;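 further: raw slope with 0.1% DMSO as baseline and bumetanide as block control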
HEK293 Tl flux – thallium flux modulation in parental HEK cells, confirmation, counter-screen for KCC2 modulator project, cell-based, counterscreen 1; shares compounds with Cl transport mod; HEK293 parental cells, thallium flux FluoZin2, ouabain; baseline-ratio fluorescence slope, 10–20 s after thallium; thallium flux rate (normalised fluorescence) at 10 µM; 46% of 3,700 active; AID 1716, 2009;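 active means thallium flux rate significantly above the same plate's solvent-only control wells, beyond their mean plus 3 SD; inconclusive means the two replicate wells gave conflicting results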
KCC2 retest ouab – KCC2 inhibitors and activators, ouabain retest, confirmation, HEK-KCC2 cells; shares compounds with Cl transport mod; HEK293-KCC2, thallium flux FluoZin2 fluorescence; bidirectional: low = inhibitor, high = activator; raw Tl+ flux slope (below DMSO = inhibition, above = activation) at 10 µM; 48% of 3,700 active;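 active means thallium flux slope beyond 3 SD from same-plate DMSO control mean in most replicates, usually higher, sometimes lower; inconclusive means repeat tests gave conflicting results; inactive means no significant difference from controls in most replicates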;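 further: slope of initial-normalized fluorescence between seconds 10 and 20 after thallium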
HEK293 Tl flux2 – native HEK Tl+ uptake effects, second counter-screen – HEK cells, counterscreen 2, counter-screen for KCC2 modulator project, confirmation; shares compounds with Cl transport mod; HEK293 parental, thallium flux FluoZin-2 fluorescence slope; thallium flux slope at 10 µM; 33% of 3,700 active; AID 1718, 2009;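 active means thallium flux slope above the same plate's solvent-control mean plus 3 SD in both duplicate wells; inconclusive means duplicate wells that disagreed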;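 further: run without ouabain in cells lacking the KCC2 cotransporter; slope of fluorescence scaled to its starting value between 10 and 20 s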
Numbers without * were called inactive; ? = inconclusive; . = no result shown. Compounds with a hit are over-represented: about 4% of the library has one in this group of screens.

SMILES | WT yeast gro inh | MT stabilize HCS | b-catenin transl | Cl transport mod | Pf gametocyte | KCC2 secondary | KCC2 bumet counter | KCC2 secondary2 | HEK293 Tl flux | KCC2 retest ouab | HEK293 Tl flux2
O=C(NCC1CC1)C1(S(=O)(=O)c2ccccc2)CC=CC1 | . | . | . | . | -3 | . | . | . | . | . | .
CC1CCCCN1S(=O)(=O)c1ccc(C(=O)Nc2nnc(-c3ccncc3)o2)cc1 (stereo not given) | 8 | 1 | 0 | -0.47 | -16 | . | . | . | . | . | .
CN(C)c1ccc(/C=C2\SC(=S)N(Nc3ncc(C(F)(F)F)cc3Cl)C2=O)cc1 | 5 | 10 | 3 | -2.7 | -13 | . | . | . | . | . | .
Cc1cccc(C(=O)Nc2cccc3c2CCCC3)c1 | . | . | . | . | 6 | . | . | . | . | . | .
CCc1ccc(/C=C2/SC(N3CCOCC3)=NC2=O)cc1 | . | . | 0 | -1.2 | 15 | . | . | . | . | . | .
CC1(C)CC(=O)c2c(-c3cccnc3)n[nH]c2C1 | -18 | 3 | -3 | . | -1 | 0.01 | 0.0056 | 0.034 | 0.0078 | 0.02 | 0.012
O=C(CCC(=O)OCc1ccc(Br)cc1)Nc1ccccc1 | 0 | 2 | 0 | -1.4 | 9 | . | . | . | . | . | .
C/C(=N\NC(=S)NC1CCCCC1)c1ccc(Cl)c(Cl)c1 | . | . | -1 | 0.28 | -1 | . | . | . | . | . | .
O=C(c1cccc(C(F)(F)F)c1)c1c[nH]c(C(=O)NCC2CCCO2)c1 (stereo not given) | -18 | 6 | -2 | -0.81 | -28 | . | . | . | . | . | .
COc1ccc(NC(=O)CCC(=O)NCCO)cc1 | 4 | 3 | 1 | 0.0083 | -28 | . | . | . | . | . | .
CC(=O)Nc1ccc(NC(=O)c2ccc(CSc3ccccc3)o2)cc1 | -21 | 3 | 1 | -4.1* | 20 | 0.0062 | 0.0072 | 0.025* | 0.0071 | 0.015* | ?
Cc1ccc(O)c(C(=O)CC(=O)c2ccccc2Cl)c1 | 55 | 2 | 0 | . | -4 | ? | 0.064* | 0.03 | 0.038* | 0.055* | 0.012*
Brc1ccc(-c2ccc(/C=N/Nc3nc(N4CCOCC4)nc(N4CCOCC4)n3)o2)cc1 | 12 | 3 | -3 | -0.21 | 2 | . | . | . | . | . | .
CC(=O)c1c(C)nc(-c2ccc(Cl)cc2)nc1N=CN(C)C | -12 | 7 | 0 | . | 13 | 0.0054 | 0.0043 | 0.033 | 0.0079 | 0.019 | 0.011
CCOc1cc2c3c(c1)C(C)=CC(C)(C)N3C(=O)C2=O | -4 | 2 | 0 | -0.1 | 4 | . | . | . | . | . | .
CCOC(=O)c1csc(Nc2nc3ccc(F)cc3s2)n1 | 13 | 2 | -2 | 27* | . | 0.02* | 0.079* | 0.034 | 0.056* | 0.057* | 0.018*
COC(=O)CSc1ccnc2cc(Cl)ccc12 | . | . | -1 | -3.2* | 1 | 0.0096 | ? | 0.034 | 0.0034 | 0.018 | 0.012
COc1cc(C(=S)N2CCN(C(c3ccccc3)c3ccccc3)CC2)cc(OC)c1O | . | . | . | . | -16 | . | . | . | . | . | .
COc1ccccc1NC(=O)Cn1c(=O)sc2ccccc21 | 8 | 2 | 1 | -0.43 | . | . | . | . | . | . | .
COc1ccccc1C(=O)NCCOc1ccc(C)c(C)c1 | . | . | . | . | 0 | . | . | . | . | . | .
COc1cccc(NC(=S)N/N=C2\CC3CCC2(C)C3(C)C)c1 (stereo not given) | 71* | 1 | 0 | 11* | -24 | 0.0079 | 0.027* | ? | 0.024* | 0.031* | 0.03*
COCNc1nc(OCC#N)nc(N(C)C)n1 | 5 | 2 | 0 | 7.6* | -8 | 0.0069 | 0.0052 | 0.03 | 0.0084 | 0.019 | 0.012
COc1ccccc1C(=O)NC1CCN(C(=S)NCCc2ccccc2)CC1 | 14 | 2 | -3 | -3.1* | -5 | 0.007 | 0.0045 | 0.025* | 0.0078 | ? | 0.011
COc1ccc2[nH]c(=O)c(CN(CCc3ccccc3)Cc3nnnn3CC3CCCO3)cc2c1 (stereo not given) | 8 | 3 | -4 | 0.09 | . | . | . | . | . | . | .
Cn1c(C(=O)NCCCN2CCN(c3ccccc3F)CC2)cc2c(=O)n(C)c3ccccc3c21 | -1 | 6 | . | -3.1 | . | 0.0074 | 0.0046 | 0.024* | 0.0076 | ? | 0.011
SMILES | WT yeast gro inh | MT stabilize HCS | b-catenin transl | Cl transport mod | Pf gametocyte | KCC2 secondary | KCC2 bumet counter | KCC2 secondary2 | HEK293 Tl flux | KCC2 retest ouab | HEK293 Tl flux2
CC(C)(C)C1CCC(=O)N(CCC#N)CC1 (stereo not given) | . | . | . | . | -2 | . | . | . | . | . | .
C=C(C)CNC(=S)Nc1cccc2cnccc12 | -7 | 2 | -3 | 1.4 | -7 | . | . | . | . | . | .
COc1ccc(C)cc1NS(=O)(=O)c1cccc2nonc12 | 1 | 7 | . | 6.5* | . | 0.011 | 0.019* | 0.033 | 0.0075 | 0.027 | ?
CCc1nnc(NC(=O)c2ccc(OC)cc2)s1 | 15 | 4 | -2 | 1.3 | 19 | . | . | . | . | . | .
CCSc1nc2c(c(=O)[nH]c(=O)n2C)n1C/C=C(/C)Cl | 4 | 6 | -5 | 7* | -18 | 0.0088 | 0.0066 | 0.033 | 0.007 | 0.02 | 0.01
Fc1ccccc1NC(=S)NNc1ncc(C(F)(F)F)cc1Cl | 4 | 2 | . | 6.9* | . | 0.0078 | 0.052* | 0.03 | 0.011* | ? | 0.01*
CNc1oc(Cc2cccc3ccccc23)nc1C#N | 0 | 7 | -3 | . | -22 | 0.011 | 0.0082* | ? | 0.0079 | 0.014* | ?
O=C(NCC(c1cccs1)N1CCOCC1)c1ccccc1NS(=O)(=O)c1ccc(Cl)c([N+](=O)[O-])c1 (stereo not given) | 14 | 6 | 0 | -3.6* | . | 0.007 | 0.0048 | 0.026* | 0.0061* | 0.016* | ?
Cc1cc(C)c(NC(=S)NC(=O)c2c(Cl)c(C)nn2C)c([N+](=O)[O-])c1 | 23 | 5 | -1 | 42* | . | 0.019* | 0.16* | ? | 0.047* | 0.061* | 0.016*
CC(=O)N1CCN(c2ccc(NC(=O)c3ccc(F)cc3)cc2)CC1 | . | . | . | . | 16 | . | . | . | . | . | .

Compound activity as filed in PubChem BioAssay.
